SMILES strings stand for the structures. Residues, ends and D or L forms follow the SMILES beside them. *: point of attachment. Cbz = O=C(OCc1ccccc1)*; CH2F = FC*

Test [1] concerns the target Cathepsin B (Homo sapiens) (UniProt P07858). The test can be described thus: Ratio of second order rate constant of calpain I to that of cathepsinB.
Test [2] has the same target. The test can be described thus: Second order rate constant for inactivation of human liver cathepsin B was reported. A digest of the protocol: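 Human liver cathepsin B inactivation was run by an analogous progress-curve method (substrate plus inhibitor) under published assay conditions. The second-order rate constant came from progress-curve analysis. Inhibitor was added as quickly as possible before measurement because of limited aqueous stability.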

Test [3] has as its target T1, Calpain-1 catalytic subunit (Homo sapiens) (UniProt P07384).
T1 sequence (whole entry): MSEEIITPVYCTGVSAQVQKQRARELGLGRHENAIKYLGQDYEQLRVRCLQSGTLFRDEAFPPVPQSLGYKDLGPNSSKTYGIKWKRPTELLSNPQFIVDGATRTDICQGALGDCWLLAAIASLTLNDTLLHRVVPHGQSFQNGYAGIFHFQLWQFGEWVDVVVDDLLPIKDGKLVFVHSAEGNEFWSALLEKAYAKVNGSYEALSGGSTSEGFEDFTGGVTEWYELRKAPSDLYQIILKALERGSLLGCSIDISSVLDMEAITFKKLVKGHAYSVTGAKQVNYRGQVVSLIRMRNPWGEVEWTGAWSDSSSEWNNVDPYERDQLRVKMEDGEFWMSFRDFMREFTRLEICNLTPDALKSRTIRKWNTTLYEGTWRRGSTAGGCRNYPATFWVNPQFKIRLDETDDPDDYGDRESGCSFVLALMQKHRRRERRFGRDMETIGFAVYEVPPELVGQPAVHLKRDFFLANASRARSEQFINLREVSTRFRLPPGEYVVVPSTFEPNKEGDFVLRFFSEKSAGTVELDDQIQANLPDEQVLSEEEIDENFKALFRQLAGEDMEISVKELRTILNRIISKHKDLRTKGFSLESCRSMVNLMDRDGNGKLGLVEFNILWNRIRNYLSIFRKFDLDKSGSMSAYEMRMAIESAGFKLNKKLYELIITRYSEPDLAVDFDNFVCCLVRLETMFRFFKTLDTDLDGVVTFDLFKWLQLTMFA
The test can be described thus: Second order rate constant for inactivation of recombinant human Calpain 1 was reported. A digest of the protocol:
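Started with 5 mM CaCl2 at ambient temperature. Fluorescence (ex 340/em 440 nm) was recorded continuously. kobs came from an exponential fit, and k2 from the kobs-vs-[I] slope with a (1+S/Km) correction.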

Test [4] has as its target T1, Calpain-1 catalytic subunit (Homo sapiens). Kind of test: Percent inhibition of recombinant Calpain 1 after 5 min of incubation with 10 uM compound. A digest of the protocol:
(§1)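 Single-concentration test: 10 inhibitor, 5 min incubation, then percent inhibition of recombinant human calpain I activity measured by the fluorogenic Suc-Leu-Tyr-MNA assay (ex 340/em 440 nm) in Ca2+-initiated buffer at ambient temperature.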

Test [5] concerns the target Cathepsin B (Homo sapiens) (UniProt P07858). Kind of test: Percent inhibition of recombinant calpain I after 5 min of incubation with 10 uM compound. Summed up:
as §1

For the compound `CC(C)CC(NC(=O)OCc1ccccc1)C(=O)NC(Cc1ccccc1)C(=O)CON1C(=O)C2C3C=CC(C3)C2C1=O` (stereo not given), in test [1], the Ratio is 0.14. Moreover, the K obs / 1 in test [2] worked out at 6900 M⁻¹ s⁻¹; in test [3] it was 1000 M⁻¹ s⁻¹.
For the compound `CC(C)CC(NC(=O)OCc1ccccc1)C(=O)NC(Cc1ccccc1)C(=O)COn1nnc2cccnc21` (stereo not given), the Ratio in test [1] is 1.7. Moreover, the K obs / 1 is 107000 M⁻¹ s⁻¹ in test [2] and 184000 M⁻¹ s⁻¹ in test [3].
In general, inhibition refers to the share of the control response that was lost under treatment. Take `CC(C)CC(NC(=O)OCc1ccccc1)C(=O)NC(Cc1ccccc1)C(=O)CON1C(=O)c2ccccc2C1=O` (stereo not given): the inhibition in test [4] is 32%.
As to `CC(C)CC(NC(=O)OCc1ccccc1)C(=O)NC(Cc1ccccc1)C(=O)Cn1nnc2ccccc21` (stereo not given), the inhibition in test [4] came out at 83%.
Regarding `CC(C)CC(NC(=O)OCc1ccccc1)C(=O)NC(Cc1ccccc1)C(=O)COn1nnc2ccccc21` (stereo in doubt; 1d), the Ratio in test [1] worked out at 2.7. Also, the values for the K obs / 1 in test [2] and in test [3] were 118000 M⁻¹ s⁻¹ and 320000 M⁻¹ s⁻¹, respectively.
As for `CC(C)CC(NC(=O)OCc1ccccc1)C(=O)NC(Cc1ccccc1)C(=O)CON1C(=O)CCC1=O` (stereo not given), in test [3], the K obs / 1 is 5800 M⁻¹ s⁻¹.
Take `CC(C)CC(NC(=O)OCc1ccccc1)C(=O)NC(Cc1ccccc1)C(=O)CF` (stereo not drawn) (Cbz-Leu-Phe-CH2F; configuration not given here): the Ratio in test [1] is 454. The K obs / 1 in test [2] worked out at 300 M⁻¹ s⁻¹; in test [3] it was 136000 M⁻¹ s⁻¹.
Regarding `CC(C)CC(NC(=O)OCc1ccccc1)C(=O)NC(CC(C)C)C(=O)NC(Cc1ccccc1)C(=O)COn1nnc2ccccc21` (stereo not given), the inhibition in test [5] is 32%. Besides, the K obs / 1 in test [3] is 524000 M⁻¹ s⁻¹.
For `CCC(NC(=O)C(CC(C)C)NC(=O)OCc1ccccc1)C(=O)COn1nnc2ccccc21` (stereo not given), the Ratio in test [1] came to 0.14. The K obs / 1 in test [2] amounted to 443000 M⁻¹ s⁻¹; in test [3] it was 63000 M⁻¹ s⁻¹.

The values above are taken from ChEMBL document CHEMBL1133143, “Calpain inhibitors based on the quiescent affinity label concept: high rates of calpain inactivation with leaving groups derived from N-hydroxy peptide coupling reagents” (Bioorg Med Chem Lett, 2000).
